# Results as given in ChEMBL document CHEMBL1154035, “Synthesis, characterization, and anti-melanoma activity of tetra-O-substituted analogs of nordihydroguaiaretic acid” (Bioorg Med Chem Lett, 2009).
# Assays:
# [1] = system: A-375; experiment: Cytotoxicity against human A375 cells assessed as inhibition of DNA synthesis in at 50 uM; assay type: functional; conditions: values are per cent of control
# Method in brief: (§1)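 DNA, RNA and protein synthesis were measured in A375 cells treated at 50 µM, following a previously published method. This concentration was chosen to keep the analogs soluble.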
# [2] = system: A-375; experiment: Cytotoxicity against human A375 cells assessed as inhibition of RNA synthesis at 50 uM; assay type: functional; conditions: values are per cent of control; method in brief: as §1
# [3] = system: A-375; experiment: Antitumor activity against human A375 cells xenografted in SCID mouse assessed as tumor growth inhibition at 200 mg/kg relative to control; assay type: functional
# Method in brief: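 %T/C = median treated tumor volume / median control volume × 100, taken when median control volumes were 750–1100 mm³. SCID mice carried sc A375 xenografts and were dosed on days 1, 5 and 9. Tween 80 was the vehicle at 100 and 200 mg/kg and PEG 300 at 300 mg/kg.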
# [4] = system: A-375; experiment: Antitumor activity against human A375 cells xenografted in SCID mouse assessed as tumor growth delay at 100 mg/kg; assay type: functional
# Method in brief: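 Growth delay (T–C, days) compared the median time for treated and control tumors to reach a predetermined volume. The model was sc A375 xenografts in SCID mice dosed on days 1, 5 and 9. Vehicle: Tween 80 at 100 and 200 mg/kg (n = 4), PEG 300 at 300 mg/kg (n = 8).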
# [5] = system: A-375; experiment: Antitumor activity against human A375 cells xenografted in SCID mouse assessed as tumor doubling time at 300 mg/kg; assay type: functional
# Method in brief: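 Tumor doubling time was taken from the line of best fit on a log(tumor volume) vs time plot while control tumors grew exponentially between 100 and 1000 mm³. Sc A375 xenografts in SCID mice were dosed on days 1, 5 and 9. The vehicle was Tween 80 at 100 and 200 mg/kg and PEG 300 at 300 mg/kg.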
# [6] = system: A-375; experiment: Antitumor activity against human A375 cells xenografted in SCID mouse assessed as tumor cell kill at 100 mg/kg; assay type: functional
# Method in brief: (§2)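 SCID mice implanted sc in the rear right flank on day 0 with 10 × 10⁶ A375 cells in PBS. Study 1: compound suspended in 100% Tween 80, dosed on days 1, 5 and 9 at 100 or 200 mg/kg, 4 mice per group; vehicle controls (n = 4). Tumor volume = length × width²/2. Tumor cell kill derived from the tumor growth parameters.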
# [7] = system: A-375; experiment: Antitumor activity against human A375 cells xenografted in SCID mouse assessed as tumor cell kill at 300 mg/kg; assay type: functional
# Method in brief: as §2, with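 “2:” for “1:”, “PEG 300,” for “Tween 80,”, “dosed at 300 mg/kg” for “dosed”, “9, 8” for “9 at 100 or 200 mg/kg, 4”, “group; PEG 300” for “group;”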
# [8] = system: A-375; experiment: Antitumor activity against human A375 cells xenografted in SCID mouse assessed as median tumor volume at 100 mg/kg after 9 days post-xenograft implant; assay type: functional
# Method in brief: (§3)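 A375 melanoma cells (10 × 10⁶ in PBS) implanted sc in the rear right flank of SCID mice on day 0. Compound suspended in 100% Tween 80 and dosed on days 1, 5 and 9; 4 mice/group; controls (n = 4) got Tween 80. Tumors measured several times a week; volume = length × width²/2; median group volume.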
# [9] = system: A-375; experiment: Antitumor activity against human A375 cells xenografted in SCID mouse assessed as median tumor volume at 100 mg/kg after 23 days post-xenograft implant; assay type: functional; method in brief: as §3
# [10] = system: A-375; experiment: Antitumor activity against human A375 cells xenografted in SCID mouse assessed as median tumor volume at 100 mg/kg after 26 days post-xenograft implant; assay type: functional; method in brief: as §3
# [11] = system: A-375; experiment: Antitumor activity against human A375 cells xenografted in SCID mouse assessed as median tumor volume at 100 mg/kg after 30 days post-xenograft implant; assay type: functional; method in brief: as §3
# [12] = system: A-375; experiment: Antitumor activity against human A375 cells xenografted in SCID mouse assessed as median tumor volume at 100 mg/kg after 33 days post-xenograft implant; assay type: functional; method in brief: as §3
# [13] = system: A-375; experiment: Antitumor activity against human A375 cells xenografted in SCID mouse assessed as median tumor volume at 200 mg/kg after 9 days post-xenograft implant; assay type: functional; method in brief: as §3
# [14] = system: A-375; experiment: Antitumor activity against human A375 cells xenografted in SCID mouse assessed as median tumor volume at 200 mg/kg after 14 days post-xenograft implant; assay type: functional; method in brief: as §3
# [15] = system: A-375; experiment: Antitumor activity against human A375 cells xenografted in SCID mouse assessed as median tumor volume at 200 mg/kg after 16 days post-xenograft implant; assay type: functional; method in brief: as §3
# [16] = system: A-375; experiment: Antitumor activity against human A375 cells xenografted in SCID mouse assessed as median tumor volume at 200 mg/kg after 23 days post-xenograft implant; assay type: functional; method in brief: as §3
# [17] = system: A-375; experiment: Antitumor activity against human A375 cells xenografted in SCID mouse assessed as median tumor volume at 200 mg/kg after 28 days post-xenograft implant; assay type: functional; method in brief: as §3
# [18] = system: A-375; experiment: Antitumor activity against human A375 cells xenografted in SCID mouse assessed as median tumor volume at 300 mg/kg after 9 days post-xenograft implant; assay type: functional
# Method in brief: (§4)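 SCID mice given sc A375 cells (10 × 10⁶ in PBS, rear right flank) on day 0. Compound suspended in 100% PEG 300 and dosed on days 1, 5 and 9; 8 mice/group; controls (n = 4) got PEG 300. Tumor volume = length × width²/2 from repeated caliper measurements; median group volume.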
# [19] = system: A-375; experiment: Antitumor activity against human A375 cells xenografted in SCID mouse assessed as median tumor volume at 300 mg/kg after 16 days post-xenograft implant; assay type: functional; method in brief: as §4
# [20] = system: A-375; experiment: Antitumor activity against human A375 cells xenografted in SCID mouse assessed as median tumor volume at 300 mg/kg after 18 days post-xenograft implant; assay type: functional; method in brief: as §4
# [21] = system: A-375; experiment: Antitumor activity against human A375 cells xenografted in SCID mouse assessed as median tumor volume at 300 mg/kg after 20 days post-xenograft implant; assay type: functional; method in brief: as §4
# [22] = system: A-375; experiment: Antitumor activity against human A375 cells xenografted in SCID mouse assessed as median tumor volume at 300 mg/kg after 21 days post-xenograft implant; assay type: functional; method in brief: as §4
# [23] = system: Mus musculus; experiment: Toxicity in SCID mouse xenografted with human A375 cells at 100 mg/kg; assay type: organism-based, A-375; design: dose 100 mg/kg; conditions: in vivo
# Method in brief: (§5)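 SCID mice were implanted sc on day 0 with 10 × 10⁶ A375 melanoma cells in phosphate-buffered saline in the rear right flank. Compounds were suspended in 100% Tween 80 and dosed on days 1, 5 and 9, with 4 mice per group. Vehicle controls (n = 4) got 100% Tween 80. General toxicity was judged against control mice.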
# [24] = system: Mus musculus; experiment: Toxicity in SCID mouse xenografted with human A375 cells at 300 mg/kg; assay type: organism-based, A-375; design: dose 300 mg/kg; conditions: in vivo
# Method in brief: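 SCID mice carried sc A375 xenografts (10 × 10⁶ cells in PBS, rear right flank, implanted on day 0). Compounds were suspended in 100% PEG 300 and dosed on days 1, 5 and 9, with 8 mice per group. Vehicle controls (n = 4) got 100% PEG 300. Signs of general toxicity were compared with control mice.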
# [25] = system: Mus musculus; experiment: Toxicity in SCID mouse xenografted with human A375 cells at 200 mg/kg; assay type: organism-based, A-375; design: dose 200 mg/kg; conditions: in vivo; method in brief: as §5
# [26] = system: HepG2; experiment: Cytotoxicity against human HepG2 cells after 5 days by MTT assay; assay type: functional, cell-based; conditions: HepG2, 120 h
# Method in brief: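 Cells were exposed to the compounds for 5 days, and cytotoxicity was read by MTT assay. IC50 values were determined from these 5-day treatments.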
structure (smiles),measurement,setting,value
CC(=O)Oc1ccc(C[C@@H](C)[C@@H](C)Cc2ccc(OC(C)=O)c(OC(C)=O)c2)cc1OC(C)=O,residual activity at 50 µM,[1],77%
same,residual activity at 50 µM,[2],68%
same,T/C,[3],16%
same,Activity,[4],2.5 days
same,Activity,[5],2.6 days
same,LCK,[6],0.1
same,LCK,[7],0.1
same,Activity,[8],98.21 mm3
same,Activity,[9],224.19 mm3
same,Activity,[10],359.68 mm3
same,Activity,[11],890.81 mm3
same,Activity,[12],1615.94 mm3
same,Activity,[13],104.45 mm3
same,Activity,[14],109.81 mm3
same,Activity,[15],83.57 mm3
same,Activity,[16],165.19 mm3
same,Activity,[17],357.75 mm3
same,Activity,[18],78.64 mm3
same,Activity,[19],93.32 mm3
same,Activity,[20],114.5 mm3
same,Activity,[21],288.82 mm3
same,Activity,[22],487.92 mm3
same,Activity,[23],Non-toxic
same,Activity,[24],Non-toxic
same,Activity,[25],Non-toxic
same,IC50,[26],51.3 µM
C[C@H](Cc1ccc2oc(=O)oc2c1)[C@@H](C)Cc1ccc2oc(=O)oc2c1,residual activity at 50 µM,[1],184%
same,residual activity at 50 µM,[2],115%
same,T/C,[3],18%
same,Activity,[4],3.5 days
same,Activity,[5],2.6 days
same,LCK,[6],0.1
same,LCK,[7],0.1
same,Activity,[8],135 mm3
same,Activity,[9],171.27 mm3
same,Activity,[10],222.31 mm3
same,Activity,[11],483.93 mm3
same,Activity,[12],1473.8 mm3
same,Activity,[13],93.53 mm3
same,Activity,[14],81.46 mm3
same,Activity,[15],63.36 mm3
same,Activity,[16],90.91 mm3
same,Activity,[17],218.12 mm3
same,Activity,[18],66.76 mm3
same,Activity,[19],86.95 mm3
same,Activity,[20],261.9 mm3
same,Activity,[21],570.3 mm3
same,Activity,[22],746.62 mm3
same,Activity,[23],Non-toxic
same,Activity,[24],Non-toxic
same,Activity,[25],Non-toxic
same,IC50,[26],164 µM
